Measurements published in ChEMBL document CHEMBL1122071, “Avermectin acyl derivatives with anthelmintic activity” (1982).

Key:
Format in all cases: functional
[1] = tested on: Teladorsagia circumcincta; test: Anthelmintic efficacy against […] (EL4) Ostertagia circumcincta (O. c) in sheep at dose of 0.025 mg/kg administered orally; 60-89%
Procedure, shortened: (§1)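 Lambs were experimentally infected with mixed gastrointestinal nematodes: Haemonchus contortus, Ostertagia circumcincta, Trichostrongylus axei, T. colubriformis, Cooperia oncophora and Oesophagostomum columbianum. Dosing was oral, in mg/kg, with 3 sheep per dose group. An untreated infected group of 6 sheep served as reference, with worm burdens given as the geometric mean per lamb. Immature (EL4) and adult worms were scored separately.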

[2] = tested on: Teladorsagia circumcincta; test: Anthelmintic efficacy against immature (EL4) Ostertagia circumcincta (O. c) in sheep at dose of 0.1 mg/kg administered orally; settings: route oral; procedure, shortened: as §1
Haemonchus contortus [3] = test: Anthelmintic efficacy against immature (EL4) Haemonchus contortus (H.c) in sheep at dose of 0.1 mg/kg administered orally; settings: route oral; procedure, shortened: as §1
Haemonchus contortus [4] = test: Anthelmintic efficacy against immature (EL4) Haemonchus contortus (H.c) in sheep at dose of 0.05 mg/kg administered orally; settings: route oral; procedure, shortened: as §1
Haemonchus contortus [5] = test: Anthelmintic efficacy against immature (EL4) Haemonchus contortus (H.c) in sheep at dose of 0.025 mg/kg administered orally; settings: route oral; procedure, shortened: as §1
[6] = tested on: Teladorsagia circumcincta; test: Anthelmintic efficacy against adult Ostertagia circumcincta (O. c) in sheep at dose of 0.05 mg/kg administered orally; settings: route oral; procedure, shortened: as §1
Trichostrongylus axei [7] = test: Anthelmintic efficacy against Trichostrongylus axei (T.a) in sheep at dose of 0.05 mg/kg administered orally; settings: route oral; procedure, shortened: as §1
[8] = tested on: Trichostrongylus colubriformis; test: Anthelmintic efficacy against Trichostrongylus colubriformis (T.c) in sheep at dose of 0.025 mg/kg administered orally; 60-89%; procedure, shortened: as §1
Trichostrongylus axei [9] = test: Anthelmintic efficacy against Trichostrongylus axei (T.a) in sheep at dose of 0.1 mg/kg administered orally; settings: route oral
Procedure, shortened: (§2)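 Lambs experimentally infected with mixed gastrointestinal nematodes (H. contortus, O. circumcincta, T. axei, T. colubriformis, C. oncophora, Oe. columbianum) were dosed orally, 1–3 sheep per dose. An untreated infected group of 6 was included, with worm burdens given as the geometric mean number of worms per lamb. Efficacy was scored against adult and, where listed, EL4 stages.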

Trichostrongylus axei [10] = test: Anthelmintic efficacy against Trichostrongylus axei (T.a) in sheep at dose of 0.025 mg/kg administered orally; 60-89%; procedure, shortened: as §1
[11] = tested on: Teladorsagia circumcincta; test: Anthelmintic efficacy against immature (EL4) Ostertagia circumcincta (O. c) in sheep at dose of 0.05 mg/kg administered orally; settings: route oral; procedure, shortened: as §1
Cooperia oncophora [12] = test: Anthelmintic efficacy against immature (EL4) Cooperia oncopphora (C.o) in sheep at dose of 0.1 mg/kg administered orally; settings: route oral; procedure, shortened: as §1
[13] = tested on: Teladorsagia circumcincta; test: Anthelmintic efficacy against immature (EL4) Ostertagia circumcincta (O. c) in sheep at dose of 0.025 mg/kg administered orally; 20-59%; procedure, shortened: as §1
[14] = tested on: Oesophagostomum columbianum; test: Anthelmintic efficacy against Oseophagostomum columbianum (Oe. c) in sheep at dose of 0.025 mg/kg administered orally; settings: route oral; procedure, shortened: as §1
Cooperia oncophora [15] = test: Anthelmintic efficacy against immature (EL4) Cooperia oncopphora (C.o) in sheep at dose of 0.025 mg/kg administered orally; 0-19%; procedure, shortened: as §1
Cooperia oncophora [16] = test: Anthelmintic efficacy against adult Cooperia oncopphora (C.o) in sheep at dose of 0.05 mg/kg administered orally; settings: route oral; procedure, shortened: as §1
[17] = tested on: Trichostrongylus colubriformis; test: Anthelmintic efficacy against Trichostrongylus colubriformis (T.c) in sheep at dose of 0.1 mg/kg administered orally; settings: route oral; procedure, shortened: as §1
[18] = tested on: Teladorsagia circumcincta; test: Anthelmintic efficacy against adult Ostertagia circumcincta (O. c) in sheep at dose of 0.1 mg/kg administered orally; settings: route oral; procedure, shortened: as §2
Haemonchus contortus [19] = test: Anthelmintic efficacy against adult Haemonchus contortus (H.c) in sheep at dose of 0.05 mg/kg administered orally; settings: route oral; procedure, shortened: as §1
Cooperia oncophora [20] = test: Anthelmintic efficacy against adult Cooperia oncopphora (C.o) in sheep at dose of 0.1 mg/kg administered orally; settings: route oral; procedure, shortened: as §1
[21] = tested on: Trichostrongylus colubriformis; test: Minimal dose necessary to eliminate > 83% of Trichostrongylus colubriformis infection in gerbils
Cooperia oncophora [22] = test: Anthelmintic efficacy against immature (EL4) Cooperia oncopphora (C.o) in sheep at dose of 0.05 mg/kg administered orally; settings: route oral; procedure, shortened: as §1
[23] = tested on: Oesophagostomum columbianum; test: Anthelmintic efficacy against Oseophagostomum columbianum (Oe. c) in sheep at dose of 0.1 mg/kg administered orally; settings: route oral; procedure, shortened: as §2
Cooperia oncophora [24] = test: Anthelmintic efficacy against adult Cooperia oncopphora (C.o) in sheep at dose of 0.025 mg/kg administered orally; 20-59%; procedure, shortened: as §1
Haemonchus contortus [25] = test: Anthelmintic efficacy against adult Haemonchus contortus (H.c) in sheep at dose of 0.1 mg/kg administered orally; settings: route oral; procedure, shortened: as §2
[26] = tested on: Trichostrongylus colubriformis; test: Anthelmintic efficacy against Trichostrongylus colubriformis (T.c) in sheep at dose of 0.05 mg/kg administered orally; settings: route oral; procedure, shortened: as §1
[27] = tested on: Oesophagostomum columbianum; test: Anthelmintic efficacy against Oseophagostomum columbianum (Oe. c) in sheep at dose of 0.05 mg/kg administered orally; settings: route oral; procedure, shortened: as §1
Haemonchus contortus [28] = test: Anthelmintic efficacy against adult Haemonchus contortus (H.c) in sheep at dose of 0.025 mg/kg administered orally; settings: route oral; procedure, shortened: as §1
[29] = tested on: Teladorsagia circumcincta; test: Anthelmintic efficacy against immature (EL4) Ostertagia circumcincta (O. c) in sheep at dose of 0.025 mg/kg administered orally; 0-19%
[30] = tested on: Teladorsagia circumcincta; test: Anthelmintic efficacy against immature (EL4) Ostertagia circumcincta (O. c) in sheep at dose of 0.1 mg/kg administered orally; 0-19
Cooperia oncophora [31] = test: Anthelmintic efficacy against adult Cooperia oncopphora (C.o) in sheep at dose of 0.1 mg/kg administered orally; 0-19%; procedure, shortened: as §2
Cooperia oncophora [32] = test: Anthelmintic efficacy against immature (EL4) Cooperia oncopphora (C.o) in sheep at dose of 0.05 mg/kg administered orally; 20-59%
[33] = tested on: Trichostrongylus colubriformis; test: Anthelmintic efficacy against Trichostrongylus colubriformis (T.c) in sheep at dose of 0.05 mg/kg administered orally; 60-89%; procedure, shortened: as §2
Haemonchus contortus [34] = test: Anthelmintic efficacy against immature (EL4) Haemonchus contortus (H.c) in sheep at dose of 0.025 mg/kg administered orally; 20-59%
Cooperia oncophora [35] = test: Anthelmintic efficacy against adult Cooperia oncopphora (C.o) in sheep at dose of 0.025 mg/kg administered orally; 0-19%; procedure, shortened: as §2
[36] = tested on: Teladorsagia circumcincta; test: Anthelmintic efficacy against adult Ostertagia circumcincta (O. c) in sheep at dose of 0.025 mg/kg administered orally; 60-89%; procedure, shortened: as §2
Trichostrongylus axei [37] = test: Anthelmintic efficacy against Trichostrongylus axei (T.a) in sheep at dose of 0.05 mg/kg administered orally; 60-89%; procedure, shortened: as §2
Haemonchus contortus [38] = test: Anthelmintic efficacy against adult Haemonchus contortus (H.c) in sheep at dose of 0.025 mg/kg administered orally; 0-19%; procedure, shortened: as §2
[39] = tested on: Teladorsagia circumcincta; test: Anthelmintic efficacy against adult Ostertagia circumcincta (O. c) in sheep at dose of 0.05 mg/kg administered orally; 60-89%; procedure, shortened: as §2
Trichostrongylus axei [40] = test: Anthelmintic efficacy against Trichostrongylus axei (T.a) in sheep at dose of 0.025 mg/kg administered orally; 0-19%; procedure, shortened: as §2
[41] = tested on: Oesophagostomum columbianum; test: Anthelmintic efficacy against Oseophagostomum columbianum (Oe. c) in sheep at dose of 0.05 mg/kg administered orally; 60-89%; procedure, shortened: as §2
Cooperia oncophora [42] = test: Anthelmintic efficacy against immature (EL4) Cooperia oncopphora (C.o) in sheep at dose of 0.1 mg/kg administered orally; 20-59%
[43] = tested on: Oesophagostomum columbianum; test: Anthelmintic efficacy against Oseophagostomum columbianum (Oe. c) in sheep at dose of 0.025 mg/kg administered orally; 60-89%; procedure, shortened: as §2
Cooperia oncophora [44] = test: Anthelmintic efficacy against adult Cooperia oncopphora (C.o) in sheep at dose of 0.05 mg/kg administered orally; 0-19%; procedure, shortened: as §2
[45] = tested on: Teladorsagia circumcincta; test: Anthelmintic efficacy against immature (EL4) Ostertagia circumcincta (O. c) in sheep at dose of 0.05 mg/kg administered orally; 0-19%
[46] = tested on: Trichostrongylus colubriformis; test: Anthelmintic efficacy against Trichostrongylus colubriformis (T.c) in sheep at dose of 0.025 mg/kg administered orally; 0-19%; procedure, shortened: as §2
Cooperia oncophora [47] = test: Anthelmintic efficacy against immature (EL4) Cooperia oncopphora (C.o) in sheep at dose of 0.025 mg/kg administered orally; 20-59%
Haemonchus contortus [48] = test: Anthelmintic efficacy against immature (EL4) Haemonchus contortus (H.c) in sheep at dose of 0.05 mg/kg administered orally; 60-89%
Haemonchus contortus [49] = test: Anthelmintic efficacy against adult Haemonchus contortus (H.c) in sheep at dose of 0.05 mg/kg administered orally; 60-89%; procedure, shortened: as §2

CC[C@H](C)[C@H]1O[C@]2(C=C[C@@H]1C)C[C@@H]1C[C@@H](C/C=C(\C)[C@@H](O[C@H]3C[C@H](OC)[C@@H](O[C@H]4C[C@H](OC)[C@@H](O)[C@H](C)O4)[C@H](C)O3)[C@@H](C)/C=C/C=C3\CO[C@@H]4[C@H](O)C(C)=C[C@@H](C(=O)O1)[C@]34O)O2 [ABAMECTIN COMPONENT B1A]
Efficacy [1]: 60% | Efficacy [2]: >90% | Efficacy (Haemonchus contortus [3]): >90% | Efficacy (Haemonchus contortus [4]): >90% | Efficacy (Haemonchus contortus [5]): >90% | Efficacy [6]: >90% | Efficacy (Trichostrongylus axei [7]): >90% | Efficacy [8]: 60% | Efficacy (Trichostrongylus axei [9]): >90% | Efficacy (Trichostrongylus axei [10]): 60% | Efficacy [11]: >90% | Efficacy (Cooperia oncophora [12]): >90% | Efficacy [13]: 20% | Efficacy [14]: >90% | Efficacy (Cooperia oncophora [15]): 0% | Efficacy (Cooperia oncophora [16]): >90% | Efficacy [17]: >90% | Efficacy [18]: >90% | Efficacy (Haemonchus contortus [19]): >90% | Efficacy (Cooperia oncophora [20]): >90% | Dose [21]: 0.025 mg/kg | Efficacy (Cooperia oncophora [22]): >90% | Efficacy [23]: >90% | Efficacy (Cooperia oncophora [24]): 20% | Efficacy (Haemonchus contortus [25]): >90% | Efficacy [26]: >90% | Efficacy [27]: >90% | Efficacy (Haemonchus contortus [28]): >90%

CC[C@H](C)[C@H]1O[C@]2(CC(O)[C@@H]1C)C[C@@H]1C[C@@H](C/C=C(\C)[C@@H](OC3CC(OC)C(OC4CC(OC)C(O)C(C)O4)C(C)O3)[C@@H](C)/C=C/C=C3\CO[C@@H]4[C@H](OC)C(C)=C[C@@H](C(=O)O1)[C@]34O)O2 (stereo partly specified) [AVERMECTIN A2]
Efficacy [29]: 0% | Efficacy [30]: 0% | Efficacy (Cooperia oncophora [31]): 0% | Efficacy (Haemonchus contortus [3]): >90% | Efficacy (Cooperia oncophora [32]): 20% | Efficacy [33]: 60% | Efficacy (Haemonchus contortus [34]): 20% | Efficacy (Cooperia oncophora [35]): 0% | Efficacy (Trichostrongylus axei [9]): >90% | Efficacy [36]: 60% | Efficacy (Trichostrongylus axei [37]): 60% | Efficacy (Haemonchus contortus [38]): 0% | Efficacy [39]: 60% | Efficacy (Trichostrongylus axei [40]): 0% | Efficacy [17]: >90% | Efficacy [41]: 60% | Efficacy (Cooperia oncophora [42]): 20% | Efficacy [43]: 60% | Efficacy [18]: >90% | Efficacy (Cooperia oncophora [44]): 0% | Efficacy [45]: 0% | Dose [21]: 0.05 mg/kg | Efficacy [46]: 0% | Efficacy (Cooperia oncophora [47]): 20% | Efficacy [23]: >90% | Efficacy (Haemonchus contortus [25]): >90% | Efficacy (Haemonchus contortus [48]): 60% | Efficacy (Haemonchus contortus [49]): 60%
